Screens deposited in PubChem BioAssay by several laboratories.
Sampled rows, rich in hits. Any-hit rate of the full collection: about 4.1%.
KCNQ1 inh: human KCNQ1 channel inhibition. P51787. CHO-K1 KCNQ1, FluxOR thallium flux fluorescence; stronger effect = higher value. B-score at 10 µM. hit rate 1.3% among 310,000. AID 2642;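 active = compounds whose thallium flux B-score, printed positive for inhibition, exceeds three library SD while starting fluorescence stays within three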;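 also: channel opened by potassium depolarization with thallium stimulus after 20 min compound exposure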
Target sequence (P51787 whole entry, looked up): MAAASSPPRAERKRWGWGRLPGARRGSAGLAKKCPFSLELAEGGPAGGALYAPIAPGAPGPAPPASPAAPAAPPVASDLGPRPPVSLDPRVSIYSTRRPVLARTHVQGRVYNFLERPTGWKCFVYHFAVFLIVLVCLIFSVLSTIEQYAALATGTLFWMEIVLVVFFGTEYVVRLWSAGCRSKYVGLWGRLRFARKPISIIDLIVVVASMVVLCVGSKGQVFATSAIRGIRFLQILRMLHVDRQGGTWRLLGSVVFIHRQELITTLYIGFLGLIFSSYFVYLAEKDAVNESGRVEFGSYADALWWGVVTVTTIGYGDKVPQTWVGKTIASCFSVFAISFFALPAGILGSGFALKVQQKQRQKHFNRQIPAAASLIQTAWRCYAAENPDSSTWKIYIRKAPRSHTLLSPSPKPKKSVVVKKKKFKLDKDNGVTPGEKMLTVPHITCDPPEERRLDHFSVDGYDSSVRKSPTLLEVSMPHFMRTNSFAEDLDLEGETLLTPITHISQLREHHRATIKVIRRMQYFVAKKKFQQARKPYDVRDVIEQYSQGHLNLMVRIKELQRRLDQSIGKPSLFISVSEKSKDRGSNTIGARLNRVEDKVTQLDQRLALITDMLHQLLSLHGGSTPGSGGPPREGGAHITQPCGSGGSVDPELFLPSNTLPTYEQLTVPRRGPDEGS
KCNK3 inh: human KCNK3 channel inhibition, primary screen; B-score at 10 µM; CHO-KCNK3 thallium flux, FluxOR fluorescence; stronger effect = lower value; AID 602410; O14649; hit rate 0.84% among 340,000;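 active = B-score under library mean minus 4 SD, starting fluorescence ratio at most library mean plus 5 SD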;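 also: more negative B-score means stronger inhibition of thallium flux through KCNK3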
hERG rescue: compounds protecting human hERG from proarrhythmic drug block; Q12809; CHO-hERG, FluxOR thallium flux, dofetilide IC70 present; activation (rescue from dofetilide block), less the hit threshold, % at 10 µM; hit rate 0.51% among 310,000; AID 1511;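 active = activation above the mean of controls blocked by dofetilide plus 5 SD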;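 also: thallium influx through hERG after potassium depolarization seen as dye fluorescence rise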
KCNK9 block: inhibitors of human KCNK9 two-pore domain potassium channel | hit rate 1.2% among 310,000 | HEK293 KCNK9, FluxOR thallium flux fluorescence; stronger effect = lower value | AID 488922 | B-score at 10 µM | Q9NPC2;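 active = ratio B-score over 3 SD below the library mean, with starting fluorescence within 5 SD of its mean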;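 also: negative B-score means less thallium flux so channel inhibition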
KCC2 mod: modulates chloride dependent transport by human KCC2 | Q9H2X9 | KCC2 cells, thallium flux FluoZin-2 fluorescence | B-score of Tl+ flux slope (higher = more flux/activation; lower = inhibition) at 10 µM | hit rate 2.2% among 190,000 | AID 1456;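 active = thallium flux slope and its plate-corrected score both differing from the plate sample mean at a set confidence after two filtering rounds, in either direction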;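 also: slope of fluorescence scaled to starting intensity during 10 to 20 s after thallium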
KCNQ1 pot: potentiators or activators of human KCNQ1 potassium channel. B-score at 10 µM. hit rate 0.35% among 310,000. P51787. CHO-K1 KCNQ1, thallium flux FluxOR fluorescence; stronger effect = higher value;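 active = fluorescence ratio B-score, a plate-corrected score, at least three library SD, with initial intensity B-score within 5 SD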
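System: CHO-K1 cells stably expressing KCNQ1 / Medium: assay buffer for compound exposure, DMSO matched across wells / Reagent: thallium- and potassium-containing depolarizing buffer / Compound: one concentration, matched DMSO / Incubation: 20 min compound pretreatment at room temperature / Measured by: kinetic FluxOR fluorescence, 10 s baseline plus 110 s post-stimulus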
An asterisk follows results filed as active; i = inactive; · = not tested or not shown.

SMILES | KCNQ1 inh | KCNK3 inh | hERG rescue | KCNK9 block | KCC2 mod | KCNQ1 pot
CC(C)(C)c1ccc(C(=O)N2CCN(C(=O)c3cccs3)CC2)cc1 | · | i | · | · | · | ·
COc1nccnc1NS(=O)(=O)c1ccc(NC(=S)NC(=O)c2ccccc2F)cc1 | i | i | 1.5 | i | 1.11 | 8*
CNC(=S)N/N=C(\C)c1ccc(C)c(C)c1 | i | i | -1.4 | i | 5.14* | i
O=S(=O)(O)c1cccc2cccc(Nc3ccccc3)c12 | i | i | -2.6 | i | · | i
O=C(N/N=C/c1ccccn1)c1cc(Br)ccc1O | i | i | 0.2 | i | · | 10*
COCCN(C(=O)COC(=O)/C=C/c1cccc(OC)c1)c1c(N)n(CC(C)C)c(=O)[nH]c1=O | · | i | · | · | · | ·
CC(C)C(C(=O)NCC1CCCO1)N(C(=O)CNS(=O)(=O)c1ccccc1)C1CCCCC1 (stereo not given) | i | i | -6.9 | i | · | i
N#Cc1nc(COc2ccc(Cl)cc2)oc1N1CCCCCC1 | · | -8.72* | · | · | · | ·
COc1ccc(CNC(=O)CCCC(=O)n2nc(C)c3ccccc32)cc1 | i | i | -2.3 | i | · | i
Cc1cc(N2CCOCC2)nc2ccccc12 | i | i | -6.8 | i | -0.00514 | i
CC(=O)NNC(=S)Nc1cc(S(=O)(=O)N(C)C)ccc1C | i | i | 0.3 | i | 1.15 | i
O=C(Nc1ccc(Cl)cc1)Nn1cnnc1 | i | i | 5.7* | i | · | i
Cc1ccc(-n2cccc2C(=S)N=P(N(C)C)(N(C)C)N(C)C)cc1 | i | i | -11.1 | -7.6* | -0.246 | i
O=C(NC(=S)Nc1ccccc1N1CCCC1)c1ccc(-c2cccc([N+](=O)[O-])c2)o1 | i | i | -1.2 | i | · | 8*
S=c1nc(-c2ccccc2)[nH]n1-c1ccccc1 | i | i | 14.9* | i | 53.3* | 74*
CCCNC(=O)c1nnsc1S(=O)(=O)c1ccc(Cl)cc1 | · | -9.13* | · | · | -0.799 | ·
CCOC(=O)C1=C(COC(=O)CCOc2ccccc2)NC(=O)NC1C (stereo not given) | · | i | · | · | · | ·
O=C(O)CSc1nc2ccccc2[nH]1 | i | i | 8.4* | i | · | i
O=C(NC(=S)N1CCN(c2c(Cl)cccc2[N+](=O)[O-])CC1)c1cccs1 | i | i | 3.1 | i | · | 49*
CC(Sc1ccc(Cl)cc1)C(=O)NNC(=O)c1ccccc1O (stereo not given) | 6* | i | -12.6 | i | · | i
O=C(NNC(=S)Nc1ccccc1C(F)(F)F)c1ccc(Br)o1 | i | i | -2.1 | i | 0.09 | i
CNC(=S)N/N=C/c1ccccc1Cl | i | i | -6.7 | i | 2.13 | i
CN(C)S(=O)(=O)n1cc(/C=C(\NC(=O)c2ccccc2)C(=O)N2CCCC2)c2ccccc21 | i | i | -7.2 | i | · | i
Cc1ccc(C(=O)NC(Cc2ccccc2C(F)(F)F)C(=O)O)cc1 (stereo not given) | · | i | · | · | · | ·
C=CCN(CC=C)C(=S)NC(=O)c1ccc(C)c(Br)c1 | i | i | 86.8* | i | 45.3* | 56*
SMILES | KCNQ1 inh | KCNK3 inh | hERG rescue | KCNK9 block | KCC2 mod | KCNQ1 pot
CC(C)(C)OC(=O)C[C@@H]1C/C=C\C[C@@H](CC(=O)N[C@@H](CO)Cc2ccccc2)C(=O)NC[C@@H](c2ccccc2)OC1=O | · | i | · | · | · | ·
COCc1ccc(CN2CCCC(C(=O)Nc3ccccc3-c3ccc(OC)cc3)C2)o1 (stereo not given) | i | i | -4.8 | i | · | i
CCn1c(=O)c2ccccc2n2c(SCC(=O)N3CCc4ccccc4C3)nnc12 | i | i | -8.4 | i | · | i
Cc1ccc(N2C(=O)c3cccc4c(N5CCN(C)CC5)ccc(c34)C2=O)c2cccnc12 | 9* | · | -21.4 | i | i | i
CC(=O)Nc1ccc(C(=O)COC(=O)CCc2ccccc2)c(F)c1 | · | i | · | · | · | ·
CC[C@]12c3[nH]c4cc(-c5ccco5)ccc4c3CCN1C(=O)[C@@H](CC(=O)NCCN1CCOCC1)C[C@@H]2C(=O)N1CCN(C(=O)C2CC2)CC1 | · | i | · | · | · | ·
CCOc1ccc(-n2c(-c3ccc(OC)cc3)c[n+]3c2CCCCC3)cc1 | 7* | i | -24.9 | i | 0.97 | i
O=C(CN(c1cccc(Br)c1)S(=O)(=O)c1ccccc1)N/N=C/c1cc([N+](=O)[O-])ccc1O | 16* | i | -19.6 | i | · | i
C=CCSc1nc(Oc2ccccc2)c2sccc2n1 | 6* | i | -5.6 | i | 1.82 | i
O=C(NC(=S)Nc1ccc(N2CCCCC2)cc1)c1ccco1 | i | i | 5.6* | i | 71.8* | 9*
COc1ccc(-n2c(=S)[nH]c3ccccc3c2=S)cc1 | i | i | 0.2 | i | · | 16*
O=C(CSc1nc2ccccc2c(=O)n1-c1ccc(F)cc1)NC1CCS(=O)(=O)C1 (stereo not given) | · | i | · | · | · | ·
COc1ccc(CC(=O)Nc2ccc(C(N)=O)cc2)cc1 | i | i | -7.9 | i | -0.602 | i
O=C(c1cc(C(=O)NCCc2ccccc2)c(=O)n(CCc2ccccc2)c1)c1cc(Cl)ccc1O | 10* | i | -14.3 | i | -0.194 | i
CC(C)(C)c1ccc(C(=O)NC(=S)NNC(=O)c2cccs2)cc1 | i | i | -9.0 | i | 56.6* | 12*
O=C(c1cc(F)ccc1F)C1CCCN(Cc2cccn2-c2ccccn2)C1 (stereo not given) | i | i | -16.9 | i | -0.34 | i
COC(=O)c1cc(NC(=O)CN(c2ccc3c(c2)OCO3)S(C)(=O)=O)ccc1Cl | i | i | -10.1 | -7.42* | -0.156 | i
Cc1ccc(C)c(OCC(=O)Nc2nc3ccc([N+](=O)[O-])cc3s2)c1C | 6* | i | -18.1 | i | -0.812 | i
CC(C)=CCc1cc2c(=O)c3c(O)c4c(cc3oc2c(O)c1O)OC(C)C4(C)C (stereo not given) | 6* | · | -25.3 | i | · | i
O=[N+]([O-])c1ccc(S(=O)(=O)NCC(c2cccnc2)N2CCc3ccccc32)cc1 (stereo not given) | i | i | -15.7 | i | · | i
O=C(COC(=O)C1=NN(c2ccccc2)C(=O)CC1)Nc1ccc([N+](=O)[O-])cc1C(F)(F)F | · | i | · | · | · | ·
COc1ccc([C@H]2CC(=O)C=C(C#CC(C)(C)C)C2)cc1 | · | i | · | · | · | ·
CC(C)NC(=O)Nc1cccc2c1O[C@H](CN(C)S(C)(=O)=O)[C@@H](C)CN([C@H](C)CO)C2=O | · | i | · | · | · | ·
CCCn1c(N)c(C(=O)CSc2nc3ccccc3s2)c(=O)[nH]c1=O | i | i | 5.4* | i | 1.9 | i
CC(=O)OCC1=C(C(=O)O)N2C(=O)C(NC(=O)C(C)Cn3nc(C)c(Cl)c3C)C2SC1 (stereo not given) | i | i | 5.6* | i | 0.998 | i
